Active and inactive are the calls of the source. The rule behind the calls is not given here.
Columns and labels:
[1] = test system: J774; test: Activation of NF-kappaB in mouse J774 cells at 2.5 ug/ml after 1 hr by EMSA; type: cell-based
In short: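 Murine J774 macrophages in DMEM with 10% FBS and antibiotics, plated at 5×10^6 cells/well. ODNs were given alone or together for 1 h. For inhibition, the agonist ODN at 0.5 μg/mL was co-incubated with the modified ODN at 2.5 μg/mL. Nuclear extracts were resolved by EMSA on native polyacrylamide gels and read by autoradiography.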

[2] = test system: J774; test: Inhibition of 5'-CTATCTGACGTTCTCTGT-3'-activated NF-kappaB activity in mouse J774 cells at 2.5 ug/ml after 1 hr by EMSA; type: cell-based
In short: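 J774 murine macrophages were grown in DMEM with 10% FBS and antibiotics, plated at 5 × 10^6 cells/well, and co-incubated for 1 h with the agonist ODN (0.5 µg/mL) and test ODN (2.5 µg/mL). Nuclear extracts were prepared and NF-κB binding was analysed by EMSA on native polyacrylamide gels with autoradiography.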

For COC1[C@H](n2cnc3c(N)ncnc32)O[C@H](COP(=O)(S)O[C@H]2C(OC)[C@H](n3cnc4c(=O)[nH]c(N)nc43)O[C@@H]2COP(=O)(S)O[C@H]2C[C@H](n3cc(C)c(=O)[nH]c3=O)O[C@@H]2COP(=O)(S)O[C@H]2C[C@H](n3ccc(N)nc3=O)O[C@@H]2COP(=O)(S)O[C@H]2C[C@H](n3cc(C)c(=O)[nH]c3=O)O[C@@H]2COP(=O)(S)O[C@H]2C[C@H](n3cnc4c(N)ncnc43)O[C@@H]2COP(=O)(S)O[C@H]2C[C@H](n3cc(C)c(=O)[nH]c3=O)O[C@@H]2COP(=O)(S)O[C@H]2C[C@H](n3ccc(N)nc3=O)O[C@@H]2CO)[C@H]1OP(=O)(S)OC[C@H]1O[C@@H](n2ccc(N)nc2=O)C[C@@H]1OP(=O)(S)OC[C@H]1O[C@@H](n2ccc(N)nc2=O)C[C@@H]1OP(=O)(S)OC[C@H]1O[C@@H](n2cc(C)c(=O)[nH]c2=O)C[C@@H]1OP(=O)(S)OC[C@H]1O[C@@H](n2cc(C)c(=O)[nH]c2=O)C[C@@H]1OP(=O)(S)OC[C@H]1O[C@@H](n2ccc(N)nc2=O)C[C@@H]1OP(=O)(S)OC[C@H]1O[C@@H](n2cc(C)c(=O)[nH]c2=O)C[C@@H]1OP(=O)(S)OC[C@H]1O[C@@H](n2ccc(N)nc2=O)C[C@@H]1OP(=O)(S)OC[C@H]1O[C@@H](n2cc(C)c(=O)[nH]c2=O)C[C@@H]1OP(=O)(S)OC[C@H]1O[C@@H](n2cnc3c(=O)[nH]c(N)nc32)C[C@@H]1OP(=O)(S)OC[C@H]1O[C@@H](n2cc(C)c(=O)[nH]c2=O)C[C@@H]1O (some centres not stated), the Activity [1] was “inactive” and the Activity [2] was “inactive”.
